Active and inactive are the calls of the source. No cut-off for these calls is given here.
Columns and labels:
MIA PaCa-2 [1] = test: Inhibition of chemoresistant human MIAPaCa2 cell proliferation after 48 hrs by MTT assay; format: functional
How it was run: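 MiaPaCa-2 cells in DMEM with 10% FBS seeded at 15 000/well and left to attach overnight. Medium replaced with fresh medium holding a range of concentrations, or medium alone; gemcitabine control. Incubated 48 h at 37 °C, 5% CO₂, and viable cells measured by MTT. Mean ± SE of three independent experiments.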

MIA PaCa-2 [2] = test: Induction of apoptosis in chemoresistant human MIAPaCa2 cells assessed as increase in cell accumulation at sub-G1/G0 phase after 48 hrs by FACS analysis relative to control; format: functional
How it was run: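 MiaPaCa-2 cells treated 48 h, with untreated and gemcitabine controls. Cells trypsinized, PBS-washed and fixed overnight at 4 °C in cold 70% ethanol. Treated with RNase (500 μg/mL) and stained with propidium iodide (50 μg/mL). Sub-G1/G0 fraction read by flow cytometry on 10⁶ cells; triplicate.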

MIA PaCa-2 [3] = test: Inhibition of DNA synthesis in chemoresistant human MIAPaCa2 cells assessed as incorporation of [3H]thymidine into DNA after 4 hrs by liquid scintillation counting; format: functional
How it was run: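 MiaPaCa-2 cells seeded at 15 000/well and treated in exponential growth for 4 h, with gemcitabine as comparator. Then labelled with [³H]thymidine (10 μCi/mL) for 6 h at 37 °C, 5% CO₂. Cells harvested and incorporated radioactivity measured by liquid scintillation counting.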

MIA PaCa-2 [4] = test: Inhibition of Hsp27 protein expression in chemoresistant human MIAPaCa2 cells by alexa fluor 488 staining-based immunofluorescence assay; format: functional, cell-based
How it was run: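 Treated and untreated MiaPaCa-2 cells fixed in 4% paraformaldehyde and permeabilized with 1% Triton. Incubated with mouse anti-Hsp27 monoclonal (1:500) overnight at 4 °C, blocked in BSA/PBS, then Alexa Fluor 488 secondary (1:750). Nuclei stained with DAPI for imaging.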

MIA PaCa-2 [5] = test: Inhibition of Hsp27 mRNA expression in chemoresistant human MIAPaCa2 cells after 24 hrs by RT-PCR analysis; format: functional
How it was run: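 MiaPaCa-2 cells treated 24 h. Total RNA isolated by TRIzol and reverse-transcribed. SYBR Green real-time PCR run with Hsp27 primers: 45 cycles of 95 °C 5 s, 57 °C 6 s, 72 °C 12 s, followed by a melting curve. Normalized to 18S rRNA; each sample in triplicate.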

MIA PaCa-2 [6] = test: Inhibition of Hsp27 protein expression in chemoresistant human MIAPaCa2 cells after 48 hrs by Western blotting; format: functional, cell-based
How it was run: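 MiaPaCa-2 cells treated and harvested at 48 h. Lysates loaded at 15 μg protein and blotted with rabbit polyclonal anti-human Hsp27 (1:5000) and vinculin reference (1:2000). Detected by enhanced chemiluminescence and band intensities quantified against untreated control.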

Mus musculus [7] = test: Toxicity in nude mouse xenografted with human MIAPaCa2 cells assessed as weight loss at 150 mg/kg, ip administered measured after 3 weeks; conditions: in vivo, 504 h
Mus musculus [8] = test: Toxicity in nude mouse xenografted with human MIAPaCa2 cells assessed as normal growth and behavior at 150 mg/kg, ip administered measured after 3 weeks; conditions: in vivo, 504 h
MIA PaCa-2 [9] = test: Antitumor activity against human MIAPaCa2 cells xenografted in nude mouse assessed as reduction in tumor volume at 150 mg/kg, ip administered measured after 3 weeks; set-up: scale not given: the % may be the effect or the level left; conditions: route intraperitoneal
MIA PaCa-2 [10] = test: Induction of necrosis in chemoresistant human MIAPaCa2 cells assessed as cell membrane damage associated LDH release up to 300 um after 1 hr; format: functional
How it was run: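 MiaPaCa-2 cells seeded at 15 000/well; 24 h later exposed to compound in DMSO for 1 h. LDH reaction mixture added 1:1 and incubated 10 min at 25 °C. Lysis buffer set as 100% release and medium as 0%. Result is released LDH over total cellular LDH; triplicate.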

MIA PaCa-2 [11] = test: Induction of necrosis in chemoresistant human MIAPaCa2 cells up to 12 hrs by 7-aminoactinomycin D staining-based FACS analysis; format: functional
How it was run: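 MiaPaCa-2 cells seeded at 500 000 per 6 cm dish and left overnight, then treated or left untreated for 3, 6 and 12 h. Stained with 7-AAD for 15 min at 25 °C, then read immediately by flow cytometry; triplicate.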

MIA PaCa-2 [12] = test: Induction of apoptosis in chemoresistant human MIAPaCa2 cells assessed as increase in caspase 3/7 activation after 48 hrs […] relative to control; format: functional
MIA PaCa-2 [13] = test: Induction of apoptosis in chemoresistant human MIAPaCa2 cells assessed as increase in DNA/histone nucleosome release after 48 hrs by ELISA relative to control; format: functional
How it was run: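 MiaPaCa-2 cells seeded at 15 000/well for 24 h, then treated or left untreated for 48 h. Cells lysed after centrifugation at 200g. Supernatant put on streptavidin plate with biotin anti-histone and peroxidase anti-DNA antibodies, 2 h at room temperature. After washes, substrate added for 20 min and read at 405 nm. Expressed as fold increase in absorbance over control; triplicate.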

MIA PaCa-2 [14] = test: Induction of apoptosis in chemoresistant human MIAPaCa2 cells assessed as increase in caspase 3/7 activation after 48 hrs by […] relative to gemcitabine; format: functional
How it was run: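 MiaPaCa-2 cells seeded at 15 000/well; 24 h later treated for 48 h, with gemcitabine and no-treatment controls. Apo-ONE homogeneous caspase-3/7 reagent added 1:1 to culture, containing fluorogenic Z-DEVD-R110 substrate. Incubated 30 min at room temperature, then fluorescence read. Triplicate.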

Question: How did the inhibition (MIA PaCa-2 [1]) turn out when `CCCc1ccc(C#Cc2nc(C(N)=O)n([C@@H]3O[C@H](CO)[C@@H](O)[C@H]3O)n2)cc1` was run?
Answer: Its inhibition is “inactive”.

Question: `NC(=O)c1nc(C#Cc2ccc(C(F)(F)F)cc2)nn1[C@@H]1O[C@H](CO)[C@@H](O)[C@H]1O` was tested. Which inhibition (MIA PaCa-2 [1]) did it give?
Answer: The inhibition was “inactive”.

Question: `Cc1ccc(C#Cc2nc(C(N)=O)n([C@@H]3O[C@H](CO)[C@@H](O)[C@H]3O)n2)cc1` was tested. Which inhibition (MIA PaCa-2 [1]) did it give?
Answer: Its inhibition is “inactive”.

Question: How did the inhibition (MIA PaCa-2 [1]) turn out when `CCCCCc1ccc(-c2nc(C(N)=O)n([C@@H]3O[C@H](CO)[C@@H](O)[C@H]3O)n2)cc1` was run?
Answer: Its inhibition is “inactive”.

Question: Which results are given for `CCCCCc1ccc(C#Cc2nc(C(N)=O)n([C@@H]3O[C@H](CO)[C@@H](O)[C@H]3O)n2)cc1`?
Answer: fold change (FC) (MIA PaCa-2 [2]): 14; inhibition (MIA PaCa-2 [3]): inactive; inhibition (MIA PaCa-2 [4]): Active; inhibition (INH) (MIA PaCa-2 [5]): 80%; inhibition (MIA PaCa-2 [6]): Active; Activity (Mus musculus [7]): Non-toxic; Activity (Mus musculus [8]): Non-toxic; Activity (MIA PaCa-2 [9]): 50%; Activity (MIA PaCa-2 [10]): <2%; Activity (MIA PaCa-2 [11]): <2%; inhibition (INH) (MIA PaCa-2 [1]): 80%; fold change (FC) (MIA PaCa-2 [12]): 30; fold change (FC) (MIA PaCa-2 [13]): 40; fold change (FC) (MIA PaCa-2 [14]): 12

Question: With `COC(=O)c1nc(C#Cc2ccc(C(F)(F)F)cc2)nn1[C@@H]1O[C@H](COC(C)=O)[C@@H](OC(C)=O)[C@H]1OC(C)=O` as the compound, how does the inhibition (MIA PaCa-2 [1]) read?
Answer: The inhibition was “inactive”.

Question: For `CCCCCc1ccc(C#Cc2nc(C(N)=O)n(COCCO)n2)cc1`, which inhibition (MIA PaCa-2 [1]) is on record?
Answer: Its inhibition is “inactive”.

Question: For `CCCCCc1ccc(-c2cn(-c3nc(C(N)=O)n([C@@H]4O[C@H](CO)[C@@H](O)[C@H]4O)n3)nn2)cc1`, which inhibition (MIA PaCa-2 [1]) is on record?
Answer: The inhibition was “inactive”.

Question: `Nc1ccn([C@@H]2O[C@H](CO)[C@@H](O)C2(F)F)c(=O)n1` [GEMCITABINE] was tested. Which “inhibition (INH)” value (MIA PaCa-2 [3]) did it give?
Answer: Its value is >90%.

Question: And the “inhibition (INH)” value (MIA PaCa-2 [1])?
Answer: The value was <30%.

Question: Which inhibition (MIA PaCa-2 [1]) does the source give for `CCCCCC#Cc1nc(C(N)=O)n([C@@H]2O[C@H](CO)[C@@H](O)[C@H]2O)n1` here?
Answer: Its inhibition is “inactive”.

Question: How did the inhibition (MIA PaCa-2 [1]) turn out when `CCCCCc1ccc(C#Cc2nc(C(=O)OC)n([C@@H]3O[C@H](COC(C)=O)[C@@H](OC(C)=O)[C@H]3OC(C)=O)n2)cc1` was run?
Answer: Its inhibition is “inactive”.

Question: `CCCCCc1ccc(CCc2nc(C(N)=O)n([C@@H]3O[C@H](CO)[C@@H](O)[C@H]3O)n2)cc1` was tested. Which inhibition (MIA PaCa-2 [1]) did it give?
Answer: Its inhibition is “inactive”.

Question: `CCCCCc1ccc(C#Cc2nc(C(N)=O)nn2[C@@H]2O[C@H](CO)[C@@H](O)[C@H]2O)cc1` was tested. Which inhibition (MIA PaCa-2 [1]) did it give?
Answer: The inhibition was “inactive”.
